Data on 14 compounds can be found in ChEMBL document CHEMBL4725329, “Anti-proliferative potential of triphenyl substituted pyrimidines against MDA-MB-231, HCT-116 and HT-29 cancer cell lines” (Bioorg Med Chem Lett, 2020).

For assay [1], the system named is MDA-MB-231. As to the kind of experiment: Antiproliferative activity against human MDA-MB-231 cells assessed as inhibition of cell proliferation measured after 48 hrs by MTT assay. The class given is functional, cell-based. Particulars: MDA-MB-231, 48 h. Summed up: (§1)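 Cells were exposed to test compounds at 1, 5, 10 and 25 µM for 48 h, with each concentration run in triplicate. Untreated cells served as control. Cell viability was measured and IC₅₀ values were derived as mean ± SD of three independent experiments.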
A general note: Tetrazolium dyes change colour on reduction, which living cells bring about.

The test system of assay [2] is HT-29. As to the kind of experiment: Antiproliferative activity against human HT-29 cells assessed as inhibition of cell proliferation measured after 48 hrs by MTT assay. The assay is classed as functional, cell-based. The conditions noted are these: HT-29, 48 h. Summed up: as §1
Assay [3] deals with HCT-116. As to the kind of experiment: Antiproliferative activity against human HCT-116 cells assessed as inhibition of cell proliferation measured after 48 hrs by MTT assay. The class given is functional, cell-based. The conditions noted are these: HCT-116, 48 h. Summed up: as §1
The test system of assay [4] is HCT-116. As to the kind of experiment: Induction of apoptosis in human HCT-116 cells assessed as live cells at 5 uM measured after 24 hrs by annexin-V/FITC staining based flow cytometry analysis (reference value: 97.1 %). The class given is functional. For orientation: In flow cytometry, cells or beads pass a laser one at a time.
In assay [5] the test system is HCT-116. Description: Induction of apoptosis in human HCT-116 cells assessed as early apoptotic cells at 5 uM measured after 24 hrs by annexin-V/FITC staining based flow cytometry analysis (reference value: 0.3 %). The class given is functional.
The subject of assay [6] is HCT-116. As to the kind of experiment: Induction of apoptosis in human HCT-116 cells assessed as necrotic cells at 5 uM measured after 24 hrs by annexin-V/FITC staining based flow cytometry analysis (reference value: 0.2 %). The assay is classed as functional.
The subject of assay [7] is HCT-116. Description: Induction of apoptosis in human HCT-116 cells assessed as late apoptotic cells at 5 uM measured after 24 hrs by annexin-V/FITC staining based flow cytometry analysis (reference value: 2.4 %). The class given is functional.
Assay [8] has as its target T1, Tubulin (Homo sapiens) (UniProt P68371+Q9H4B7+P0DPH7+P68366+Q13509+Q71U36+P04350+Q3ZCM7+P07437+P68363+Q9BQE3+Q6PEY2+Q13885+Q9BVA1+Q9BUF5). As to the kind of experiment: Inhibition of tubulin polymerization in human HCT-116 cells assessed as cell cycle arrest at G2/M phase at 12.5 uM measured after 24 hrs by propidium iodide staining based analysis. Set-up: scale not given: the % may be the effect or the level left.

In assay [9] the target is T1, Tubulin (Homo sapiens). As to the kind of experiment: Inhibition of tubulin polymerization in human HCT-116 cells assessed as cell cycle arrest at G1/G0 phase at 12.5 uM measured after 24 hrs by propidium iodide staining based analysis. Set-up: scale not given: the % may be the effect or the level left.

Molecules are shown by their SMILES.

By IC50 is commonly meant the point on the concentration scale where inhibition reaches its midpoint. Turning to `COc1cc(-c2cc(-c3cccs3)nc(-c3ccccc3)n2)cc(OC)c1OC`, the IC50 in assay [1] is 5.11 µM; in assay [2], above 25 µM; in assay [3], 17 µM.

As for `COc1cc(-c2cc(-c3ccc(Cl)cc3)nc(-c3ccccc3)n2)cc(OC)c1OC`, the IC50 in assay [1] was above 25 µM; in assay [2], 6.23 µM; in assay [3], 7.98 µM.

With `COc1cc(-c2cc(-c3cccc(O)c3)nc(-c3ccccc3)n2)cc(OC)c1OC`, the IC50 is 1.99 µM in assay [1], above 25 µM in assay [2] and 20.4 µM in assay [3].

As for `COc1cc2c(c(OC)c1OC)-c1ccc(OC)c(=O)cc1[C@@H](NC(C)=O)CC2` [COLCHICINE], the Activity is 38.8% in assay [4], 1.9% in [5], 2.9% in [6] and 56.4% in [7]. Further, the IC50 in [1] was 0.93 µM; in assay [2], 5.19 µM; in [3] it was 5.13 µM.

Regarding `COc1ccc(-c2cc(-c3cc(OC)c(OC)c(OC)c3)nc(-c3ccccc3)n2)cc1`, the Activity in assay [8] came out at 88.8%; in assay [4], 28.3%; in assay [5] it was 22.5%; in assay [9], 5.6%; in assay [6], 0.9%; in assay [7], 48.3%. Moreover, the IC50 was 3.39 µM in [1], 4.23 µM in assay [2] and 4.78 µM in assay [3].

On to `COc1cc(-c2cc(-c3cccc4ccccc34)nc(-c3ccccc3)n2)cc(OC)c1OC`, for which the Activity worked out at 8.1% in [8]; 23.7% in [4]; 26.4% in [5]; 78.5% in assay [9]; 0.3% in [6]; 49.6% in [7]. The IC50 in [1] was determined as 3.24 µM; in assay [2], 4.73 µM; in assay [3] it was 4.93 µM.

Regarding `COc1cc(-c2cc(-c3ccc(O)cc3O)nc(-c3ccccc3)n2)cc(OC)c1OC`, the Activity was 79.5% in assay [8]; 28.7% in assay [4]; 35.4% in assay [5]; 11.3% in assay [9]; 0.6% in assay [6]; 35.2% in assay [7]. In addition, the IC50 was found to be 0.81 µM in assay [1], 4.96 µM in [2] and 5.89 µM in [3].

For `COc1ccc(-c2cc(-c3cc(OC)c(OC)c(OC)c3)nc(-c3ccccc3)n2)c(OC)c1`, the IC50 was 1.44 µM in assay [1], above 25 µM in assay [2] and above 25 µM in [3].

Turning to `COc1cc(-c2cc(-c3cccc([N+](=O)[O-])c3)nc(-c3ccccc3)n2)cc(OC)c1OC`, the IC50 in assay [1] is 2.44 µM; in assay [2] it was above 25 µM; in assay [3], above 25 µM.

As to `COc1cc(-c2cc(-c3ccc(O)cc3)nc(-c3ccccc3)n2)cc(OC)c1OC`, the figures for the IC50 in [1], in [2] and in [3] were 1.6 µM, 11.3 µM and 11.8 µM, respectively.

Take `COc1cc(-c2cc(-c3ccc(Br)cc3)nc(-c3ccccc3)n2)cc(OC)c1OC`: the IC50 is above 25 µM in [1], 3.17 µM in assay [2] and 4.32 µM in assay [3].

As to `COc1cc(-c2cc(-c3ccc(C)cc3)nc(-c3ccccc3)n2)cc(OC)c1OC`, the IC50 is 5.11 µM in assay [1], above 25 µM in [2] and 15.7 µM in assay [3].

With `COc1cc(-c2cc(-c3ccc(N)cc3)nc(-c3ccccc3)n2)cc(OC)c1OC`, the IC50 in assay [1] is 1.01 µM; in assay [2], above 25 µM; in [3], 12.3 µM.

`COc1cc(-c2cc(-c3ccccc3)nc(-c3ccccc3)n2)cc(OC)c1OC`: the IC50 was found to be 5.87 µM in assay [1], 7.93 µM in assay [2] and 9.95 µM in assay [3].
